Rows were chosen to be rich in hits. Some 0.61% of all compounds tested hit in one or more screens of this group.
F508del corr: CFTR F508del correction in bronchial cells. CFBE cells, YFP halide quenching; stimulated with forskolin plus potentiator P3; % fluorescence drop versus neutral controls. activity (quench increase), % at 7.58 µM. 350,000 tested, 0.36% active. AID 720511;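 active = mean added fluorescence quench of at least 8% versus neutral control, with both replicates also reaching 8%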;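 also: cells transiently co-express mutant CFTR-F508del with the halide-sensitive YFP; corrector assay measuring rescue of mutant channel to the surface after 24 h compound exposure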
E-selectin induc: induces E-selectin expression in human endothelial cells | HUVEC E-selectin immunofluorescence imaging; normalized: neutral wells 0, TNF-alpha wells 100 | 260,000 tested, 0.37% active | activation, % at 7.58 µM | AID 686992;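 active = mean E-selectin-positive cell signal at least 10% of the positive control, reached in at least 60% of replicates, without over 20% cell loss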
Target sequence (P16581 whole entry, looked up): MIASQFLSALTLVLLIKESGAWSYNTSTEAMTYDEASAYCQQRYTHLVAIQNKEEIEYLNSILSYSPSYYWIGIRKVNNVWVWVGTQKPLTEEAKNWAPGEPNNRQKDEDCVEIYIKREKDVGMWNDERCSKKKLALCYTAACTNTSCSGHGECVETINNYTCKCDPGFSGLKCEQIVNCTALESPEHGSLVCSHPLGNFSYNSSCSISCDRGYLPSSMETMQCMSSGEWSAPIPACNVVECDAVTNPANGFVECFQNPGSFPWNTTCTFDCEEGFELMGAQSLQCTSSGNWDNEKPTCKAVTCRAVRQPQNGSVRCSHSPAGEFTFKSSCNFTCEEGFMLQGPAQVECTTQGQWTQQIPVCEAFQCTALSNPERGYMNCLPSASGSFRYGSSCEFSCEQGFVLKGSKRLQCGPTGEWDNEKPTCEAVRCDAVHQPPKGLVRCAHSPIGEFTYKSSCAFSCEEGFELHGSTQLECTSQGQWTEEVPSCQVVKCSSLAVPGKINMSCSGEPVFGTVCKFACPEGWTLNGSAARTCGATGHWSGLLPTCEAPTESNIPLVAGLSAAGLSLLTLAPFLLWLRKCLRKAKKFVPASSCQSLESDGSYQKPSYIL
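Read-out: % PE-positive cells | Test system: HUVEC | Doses: One compound dose added by pin transfer | Buffer or medium: EGM-2 over gelatin coat | Signal: Immunofluorescence imaging | Benchmarks: TNF-alpha, DMSO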
Xi reactivation: activators of X-chromosome reactivation in mouse fibroblasts | XiGFP mouse fibroblasts, % GFP-positive cells imaging, 3 d; cells co-treated with 5-aza-dC sensitizer; scaled so ellipticine positive control = 100% | AID 743238 | 360,000 tested, 0.055% active | activation, % at 7.58 µM;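 active = mean normalized replicate activation at least 10% and every replicate at or above 10%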;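 also: 0% = median of on-plate neutral control wells and 100% = ellipticine 6 µM median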
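Assay system: SV40-immortalized XiGFP fibroblast cells, line 68-5-11; buffer or medium: DMEM plus 5-aza-dC sensitizer; compound: one concentration, pinned; timing: compounds 3 days, fix/stain 15 min at room temperature; benchmarks: positive control ellipticine, 6 µM final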
* = called active by the depositor; . = no result given; ! = a repeat was not active.

SMILES | F508del corr | E-selectin induc | Xi reactivation
CCN(CC)P(=O)(Nc1ccc(Br)cc1)c1c(C)nn(CCC#N)c1NC(=O)c1ccc(Cl)cc1 (centres undefined) | 6 | 50* | 0
C[C@H]1CN([C@@H](C)CO)C(=O)c2cc(NC(=O)Nc3ccc4c(c3)OCO4)ccc2O[C@H]1CN(C)C | -3 | -8 | -1
C[C@@H]1CN([C@H](C)CO)C(=O)c2cccc(NC(=O)Nc3ccc(F)cc3)c2O[C@@H]1CN(C)S(=O)(=O)c1cn(C)cn1 | -2 | 80* | 0
Cc1[nH]c2ccccc2c1/C=N/Nc1nc2ccccc2[nH]1 | -15 | -1 | 17*
CN(C)c1ccc(C=c2c3ccccc3n3c2cc(-c2ccccc2)[n+]3C)cc1 | -9 | 140* | 5
O=C(NCCCN1CCOCC1)c1ccc(Cl)cc1[N+](=O)[O-] | 2 | . | 0
O=C(Nc1ccc(-n2ccc(C(F)(F)F)n2)cc1)Nc1cccc(Cl)c1 | 4 | 1 | 0
CC(C)NC(=O)N(C)C[C@@H]1OCCCC[C@@H](C)Oc2ccc(NS(=O)(=O)c3ccccc3)cc2C(=O)N([C@@H](C)CO)C[C@@H]1C | -1 | 0 | -1
C[C@H](CO)N1C[C@H](C)[C@H](CN(C)S(=O)(=O)c2cn(C)cn2)Oc2ccc(NC(=O)CCCCCC(=O)Nc3ccccc3N)cc2C1=O | 0 | -3 | 0
CC(=O)c1c(C)[nH]c(C(=O)OCC(=O)NCc2ccc(Cl)cc2)c1C | 12* | 0 | 0
NC(=O)C1CCN(c2nc3ccccc3nc2NS(=O)(=O)c2ccc(Br)cc2)CC1 | -7 | 2 | 0
CCN(C(=O)CSc1nnc(C)n1-c1ccc(C)cc1)c1c(N)n(Cc2ccccc2)c(=O)[nH]c1=O | 20* | 0 | 0
C[C@@H]1CN([C@@H](C)CO)C(=O)c2cccc(NC(=O)Nc3ccc4c(c3)OCO4)c2O[C@H]1CN(C)S(=O)(=O)c1ccccc1 | 9.0* | 0 | 0
COc1cc(C(=O)Nc2ccccc2C(=O)Nc2ccccn2)cc(OC)c1OC | 13* | . | 0
COc1ccc(S(=O)(=O)Nc2ccc3c(c2)C(=O)N([C@H](C)CO)C[C@@H](C)[C@@H](CN(C)Cc2ccc(Cl)c(Cl)c2)O3)cc1 | 13* | 29* | 0
COc1ccc(OC)c(Nc2nc(-c3sc(NC(=O)C(C)(C)C)nc3C)cs2)c1 | 8.0* | . | 0
C[C@@H]1CN([C@H](C)CO)C(=O)c2c(c3ccccc3n2C)-c2ccccc2CO[C@H]1CN(C)C(=O)CCN(C)C | -2 | 0 | -1
COc1ccc(S(=O)(=O)N(C)C[C@@H]2Oc3ccc(N(C)C)cc3C(=O)N([C@H](C)CO)C[C@@H]2C)cc1 | -1 | . | 0
CN=c1scc(-c2ccco2)n1/N=C/c1ccc(O)c(O)c1 | 0 | . | 0
C[C@@H](O)C#Cc1cnc2c(c1)C(=O)N([C@@H](C)CO)C[C@H](C)[C@H](CN(C)C(=O)CC1CC1)O2 | 0 | -1 | 0
COc1cc(C(=O)NC(C)c2ccccc2)ccc1OCC(=O)N1CCOCC1 (centres undefined) | 7 | 0 | 0
C[C@H](CO)N1C[C@H](C)[C@@H](CN(C)S(C)(=O)=O)Oc2ccc(NS(=O)(=O)c3cccs3)cc2C1=O | -4 | 429* | 0
Cc1cccc(NC(=O)c2cc(C)nc3ccccc23)c1 | 3 | 61* | 0
Nc1nc2ccc([N+](=O)[O-])cc2[nH]1 | -1 | 1 | 0
COCCCN=C1NN=C(c2cc(C)n(-c3ccccc3)c2C)CS1 | -5 | . | 0
SMILES | F508del corr | E-selectin induc | Xi reactivation
CC(=O)NC(c1ccc(C(C)C)cc1)c1ccc2cccnc2c1O (centres undefined) | 8.9* | 0 | 0
C[C@@H]1CCCCO[C@@H](CN(C)S(=O)(=O)c2cn(C)cn2)[C@H](C)CN([C@@H](C)CO)C(=O)c2cc(NC(=O)Cc3ccccc3)ccc2O1 | 1 | 0 | -1
C[C@@H]1CN([C@H](C)CO)C(=O)c2cccc(NC(=O)Nc3ccc(C(F)(F)F)cc3)c2O[C@@H]1CN(C)C | 2 | . | 0
COc1ccc(C(=O)CCC(=O)NCCc2c[nH]c3ccccc23)cc1OC | -2 | 0 | 0
C[C@@H]1CN([C@@H](C)CO)C(=O)c2cc(C#CCc3ccccc3)cnc2O[C@@H]1CN(C)Cc1cccc(C(=O)O)c1 | -1 | 0 | 1
CNC[C@H]1OCCCC[C@H](C)Oc2ccc(NC(=O)c3ccncc3)cc2C(=O)N([C@@H](C)CO)C[C@@H]1C | 2 | 0 | 0
C[C@@H]1CN([C@H](C)CO)S(=O)(=O)c2ccc(/C=C/c3ccccc3)cc2O[C@H]1CN(C)C(=O)NC1CCCCC1 | 9.6* | . | 0
C[C@@H]1CN([C@H](C)CO)S(=O)(=O)c2ccc(/C=C/c3ccccc3)cc2O[C@H]1CN(C)C(=O)Nc1ccc(F)cc1 | 5 | 1 | -1
CCNC(=O)/C=C/c1ccccc1[N+](=O)[O-] | -3 | 31* | 0
COC(=O)C[C@H]1C[C@H]2c3cc(NS(=O)(=O)c4ccc(F)cc4)ccc3O[C@H]2[C@H](CO)O1 | -1 | -1 | 0
CC(=O)N1CCN=C1SCc1ccc(Br)cc1 | 3 | . | 1
CC(C)CC#Cc1ccc([C@H]2[C@@H](CO)N3C(=O)CN(S(C)(=O)=O)C[C@@H]23)cc1 | . | . | 0
COc1ccccc1C(=O)NCCC(=O)NCCOc1ccccc1 | -1 | 0 | 0
COc1cccc(C(=O)Nc2ccc3c(c2)C(=O)N(C)C[C@@H](OC)[C@H](C)CN(C(=O)C2CCC2)[C@H](C)CO3)c1 | 0 | 0 | 0
C[C@H](CO)N1C[C@H](C)[C@H](CN(C)Cc2ccc(-c3ccccc3)cc2)Oc2ccc(NS(=O)(=O)c3ccc(Cl)cc3)cc2C1=O | 3 | 0 | 0
C[C@H]1CN([C@@H](C)CO)C(=O)c2cccc(NC(=O)Nc3ccccc3)c2O[C@H]1CN(C)S(=O)(=O)c1cn(C)cn1 | 1 | 0 | -1
CNC[C@@H]1Oc2c(NC(=O)Nc3ccc4c(c3)OCO4)cccc2C(=O)N([C@@H](C)CO)C[C@H]1C | 0 | 0 | -1
Cc1cc(C)c(S(=O)(=O)NCCn2c(C)cc3ccccc32)c(C)c1 | -1 | 101* | 0
COc1ccc(CNC(=O)CSc2nc3ccc(C)cc3[nH]2)cc1 | 3 | 1 | 0
COC(=O)c1sc(NC(=O)c2c(C)noc2C)nc1C | 6 | 0 | 0
O=C(C[C@@H]1C=C[C@@H](NC(=O)NC2CCCC2)[C@@H](CO)O1)NCc1ccc(F)cc1 | -2 | 0 | 0
CN(C[C@H](Cc1ccccc1)N(C[C@H](Cc1ccccc1)N(CCC(C)(C)C)N=O)N=O)N=O | 8.8* | 0 | 0
COc1ccc(S(=O)(=O)Nc2ccc3c(c2)C(=O)N([C@@H](C)CO)C[C@@H](C)[C@H](CN(C)C(=O)Nc2cccc4ccccc24)O3)cc1 | -1 | 1 | 0
CN1CCN(C(=O)C[C@H]2C[C@@H]3c4cc(NC(=O)Nc5ccccc5F)ccc4O[C@@H]3[C@@H](CO)O2)CC1 | -3 | 0 | 0

Assay outcomes deposited in PubChem by Broad Institute.
